MIC and inhibition data for six compounds are collected here from ChEMBL document CHEMBL4390647, “Efficient click chemistry towards novel 1H-1,2,3-triazole-tethered 4H-chromene-d-glucose conjugates: Design, synthesis and evaluation of in vitro antibacterial, MRSA and antifungal activities” (Eur J Med Chem, 2019).

The MIC is the lowest concentration that inhibits growth of the organism.

Converted amounts (≈) assume the structure as drawn.

The test system of data set [1] is Staphylococcus aureus. The data set can be described thus: Antibacterial activity against Staphylococcus aureus ATCC 11632 after 18 to 20 hrs by microbroth dilution method. It counts as functional. In a few lines: (§1)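 Inoculum from a 4–6-h broth adjusted to 0.5 McFarland, final 5 × 10⁵ CFU/mL. Incubation at 35°C for 18–20 h. MIC taken as the lowest concentration giving complete inhibition of visible growth; three experiments.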

A further data set relates to Saccharomyces cerevisiae. The data set can be described thus: Antifungal activity against Saccharomyces cerevisiae SH 20 after 72 hrs by agar dilution method. Format: functional. The settings on record: SH 20, 72 h. In a few lines:
(§2)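 Agar dilution on Sabouraud dextrose agar, with compounds at […] to 0.78 μM in twofold steps. Fungal suspensions at 10 CFU/mL as printed were applied to the compound-containing plates. Incubation at 35°C; MIC read after 72 h. Three experiments.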
On the technique in general: Agar dilution tests growth on a series of plates holding different concentrations.

Another data set concerns Klebsiella pneumoniae. The data set can be described thus: Antibacterial activity against measured after Klebsiella pneumoniae ATCC 4352 measured after 18 to 20 hrs by microbroth dilution method. It counts as functional. The procedure, abridged:
as §1
In general terms: In broth dilution the organism is exposed to a series of concentrations in liquid medium.

For the next data set, the system named is Aspergillus flavus. The data set can be described thus: Antifungal activity against Aspergillus flavus ATCC 204304 measured after 72 hrs by agar dilution method. Format: functional. The settings on record: ATCC 204304, 72 h. In a few lines: as §2
Data set [2] concerns Staphylococcus aureus. As to the kind of experiment: Antibacterial activity against Staphylococcus aureus MRSA198 clinical isolate-3 measured after 18 to 20 hrs by microbroth dilution method. Format: functional. The settings on record: MRSA198 isolate-3.
In another data set the test system is Pseudomonas aeruginosa. As to the kind of experiment: Antibacterial activity against Pseudomonas aeruginosa […] measured after 18 to 20 hrs by microbroth dilution method. It counts as functional. In a few lines:
as §1

Data set [3] relates to Staphylococcus epidermidis. As to the kind of experiment: Antibacterial activity against Staphylococcus epidermidis ATCC 12228 after 18 to 20 hrs by microbroth dilution method. It counts as functional. The procedure, abridged: as §1
Data set [4] can be described thus: Cytotoxicity against mouse RAW264.7 cells assessed as growth inhibition at 50 ug/mL after 120 hrs by MTT assay relative to control. It counts as cell-based. The note with it: read-out: GI. In a few lines: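 RAW 264.7 mouse macrophages were seeded at 25,000 cells/well and left to attach overnight. Compound in DMSO was added from a 200× concentrate, in duplicate wells, to a 50 μg/mL test level; DMSO served as control. Exposure 120 h at 37°C in 5% CO₂. MTT (4 mg/mL in PBS) was added for 4 h, formazan dissolved in DMSO, and absorbance read at 560 nm. Viability expressed as % of untreated cells, mean ± SE of at least three independent experiments.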
A general note: Formazan colour is commonly taken as a measure of viable cells.

The subject of data set [5] is Staphylococcus aureus. The data set can be described thus: Antibacterial activity against Staphylococcus aureus MRSA198 clinical isolate-1 measured after 18 to 20 hrs by microbroth dilution method. Format: functional. The note with it: MRSA198 isolate-1.
The test system of data set [6] is Staphylococcus aureus. As to the kind of experiment: Antibacterial activity against Staphylococcus aureus MRSA198 clinical isolate-2 measured after 18 to 20 hrs by microbroth dilution method. It counts as functional. The settings on record: MRSA198 isolate-2.
A further data set concerns Bacillus subtilis. The data set can be described thus: Antibacterial activity against Bacillus subtilis ATCC 11774 after 18 to 20 hrs by microbroth dilution method. It counts as functional. In a few lines: as §1
The subject of the next data set is Escherichia coli. The data set can be described thus: Antibacterial activity against Escherichia coli ATCC 25922 measured after 18 to 20 hrs by microbroth dilution method. It counts as functional. The procedure, abridged: as §1
The subject of a further data set is Candida albicans. The data set can be described thus: Antifungal activity against Candida albicans ATCC 7754 after 72 hrs by agar dilution method. It counts as functional. The settings on record: ATCC 7754, 72 h. The procedure, abridged: as §2
Another data set has as its system Salmonella typhimurium. As to the kind of experiment: Antibacterial activity against Salmonella typhimurium ATCC 14028 measured after 18 to 20 hrs by microbroth dilution method. Format: functional, Salmonella enterica subsp. enterica serovar Typhimurium. The settings on record: Salmonella enterica. The procedure, abridged: as §1

For `CC(=O)OC[C@H]1O[C@@H](n2cc(COc3ccc4c(c3)OC(N)=C(C#N)C4c3ccc([N+](=O)[O-])cc3)nn2)[C@H](OC(C)=O)[C@@H](OC(C)=O)[C@@H]1OC(C)=O` (stereo partly drawn), the MIC was found to be 400 µM (≈ 288 µg/mL) against Staphylococcus aureus [1]; 3.12 µM (≈ 2.25 µg/mL) in the data set on Saccharomyces cerevisiae; 12.5 µM (≈ 9.01 µg/mL) against Klebsiella pneumoniae; 1.56 µM (≈ 1.12 µg/mL) in the data set on Aspergillus flavus; 200 µM (≈ 144 µg/mL) in the data set on Staphylococcus aureus [2]; 50 µM (≈ 36 µg/mL) with Pseudomonas aeruginosa. For the same compound, the minimal inhibitory concentration (MIC) came out at 50 µM (≈ 36 µg/mL) in data set [3]; 400 µM (≈ 288 µg/mL) with Staphylococcus aureus [5]; 400 µM (≈ 288 µg/mL) against Staphylococcus aureus [6]; 50 µM (≈ 36 µg/mL) in the data set on Bacillus subtilis; 400 µM (≈ 288 µg/mL) with Escherichia coli; 25 µM (≈ 18 µg/mL) in the data set on Candida albicans. Further, in [4], the inhibition at 120 h, 50 ug/mL came to 27.6%.

For `CC(=O)OC[C@H]1O[C@@H](n2cc(COc3ccc4c(c3)OC(N)=C(C#N)C4c3ccc(Cl)cc3Cl)nn2)[C@H](OC(C)=O)[C@@H](OC(C)=O)[C@@H]1OC(C)=O` (stereo partly drawn), the MIC amounted to 12.5 µM (≈ 9.31 µg/mL) in the data set with Staphylococcus aureus [1]; 400 µM (≈ 298 µg/mL) with Saccharomyces cerevisiae; 200 µM (≈ 149 µg/mL) in the data set on Klebsiella pneumoniae; 25 µM (≈ 18.6 µg/mL) against Aspergillus flavus; 3.12 µM (≈ 2.32 µg/mL) in the data set with Staphylococcus aureus [2]; 50 µM (≈ 37.2 µg/mL) with Pseudomonas aeruginosa. Also, the MIC in data set [3] was found to be 12.5 µM (≈ 9.31 µg/mL); with Staphylococcus aureus [5], 6.25 µM (≈ 4.65 µg/mL); against Staphylococcus aureus [6] it was 1.56 µM (≈ 1.16 µg/mL); against Bacillus subtilis it was 3.12 µM (≈ 2.32 µg/mL); against Escherichia coli it was 3.12 µM (≈ 2.32 µg/mL); in the data set on Salmonella typhimurium, 3.12 µM (≈ 2.32 µg/mL). The MIC in the data set on Candida albicans is 100 µM (≈ 74.5 µg/mL). Further, in data set [4], the inhibition at 120 h, 50 ug/mL was determined as 18.1%.

Take `CC(=O)OC[C@H]1O[C@@H](n2cc(COc3ccc4c(c3)OC(N)=C(C#N)C4c3ccc(N(C)C)cc3)nn2)[C@H](OC(C)=O)[C@@H](OC(C)=O)[C@@H]1OC(C)=O` (stereo partly drawn): the MIC against Staphylococcus aureus [1] is 100 µM (≈ 71.9 µg/mL); with Saccharomyces cerevisiae, 100 µM (≈ 71.9 µg/mL); in the data set on Aspergillus flavus, 12.5 µM (≈ 8.98 µg/mL); with Staphylococcus aureus [2], 200 µM (≈ 144 µg/mL); in the data set on Pseudomonas aeruginosa, 1.56 µM (≈ 1.12 µg/mL); in the data set with Staphylococcus aureus [5], 400 µM (≈ 287 µg/mL). For the same compound, the MIC is 400 µM (≈ 287 µg/mL) with Staphylococcus aureus [6]; 100 µM (≈ 71.9 µg/mL) in the data set with Bacillus subtilis; 12.5 µM (≈ 8.98 µg/mL) against Escherichia coli; 50 µM (≈ 35.9 µg/mL) in the data set on Salmonella typhimurium; 12.5 µM (≈ 8.98 µg/mL) against Candida albicans. The inhibition at 120 h, 50 ug/mL in data set [4] stood at 19.6%.

Consider `O=C(O)c1cn(C2CC2)c2cc(N3CCNCC3)c(F)cc2c1=O` [CIPROFLOXACIN], for which the MIC in the data set on Staphylococcus aureus [1] turned out to be 3.12 µM (≈ 1.03 µg/mL); in the data set with Klebsiella pneumoniae, 1.56 µM (≈ 0.517 µg/mL); in the data set on Pseudomonas aeruginosa, 1.56 µM (≈ 0.517 µg/mL); in data set [3] it was 3.12 µM (≈ 1.03 µg/mL); with Bacillus subtilis, 3.12 µM (≈ 1.03 µg/mL); against Escherichia coli, 1.56 µM (≈ 0.517 µg/mL). This compound registered an MIC in the data set on Salmonella typhimurium of 1.56 µM (≈ 0.517 µg/mL).

For the compound `COc1cccc(OC)c1C(=O)N[C@@H]1C(=O)N2[C@@H]1SC(C)(C)[C@@H]2C(=O)O` [METHICILLIN], the MIC (against Staphylococcus aureus [1]; in the data set on Klebsiella pneumoniae; against Pseudomonas aeruginosa; in data set [3]; in the data set on Bacillus subtilis; against Escherichia coli) was 400 µM (≈ 152 µg/mL) each time. The MIC against Salmonella typhimurium is 400 µM (≈ 152 µg/mL).

Turning to `CN[C@H](CC(C)C)C(=O)N[C@H]1C(=O)N[C@@H](CC(N)=O)C(=O)N[C@H]2C(=O)N[C@H]3C(=O)N[C@H](C(=O)N[C@H](C(=O)O)c4cc(O)cc(O)c4-c4cc3ccc4O)[C@H](O)c3ccc(c(Cl)c3)Oc3cc2cc(c3O[C@@H]2O[C@H](CO)[C@@H](O)[C@H](O)[C@H]2O[C@H]2C[C@](C)(N)[C@H](O)[C@H](C)O2)Oc2ccc(cc2Cl)[C@H]1O` [VANCOMYCIN], the MIC came to 1.56 µM (≈ 2.26 µg/mL) with Staphylococcus aureus [1]; 3.12 µM (≈ 4.52 µg/mL) with Klebsiella pneumoniae; 1.56 µM (≈ 2.26 µg/mL) in the data set on Staphylococcus aureus [2]; 3.12 µM (≈ 4.52 µg/mL) against Pseudomonas aeruginosa; 3.12 µM (≈ 4.52 µg/mL) in data set [3]; 1.55 µM (≈ 2.25 µg/mL) against Staphylococcus aureus [5]. The MIC was found to be 1.56 µM (≈ 2.26 µg/mL) with Staphylococcus aureus [6], 0.78 µM (≈ 1.13 µg/mL) against Bacillus subtilis, 3.12 µM (≈ 4.52 µg/mL) against Escherichia coli and 3.12 µM (≈ 4.52 µg/mL) in the data set on Salmonella typhimurium.
